Assay results from different studies.
Each line is one published result; the experiments were not run side by side. pIC50: −log10 of the molar value.
Cell line: HCT-116
Effect on: cell growth or viability

| Compound | test | setting | measurement | value |
| --- | --- | --- | --- | --- |
| COc1ccc(-c2cc(-c3ccccc3Cl)c3c(=O)[nH]c(=O)[nH]c3n2)cc1 | MTT | 48 h | pIC50 | 4.87 |
| COc1nc(NCc2cn(-c3ccc(C(=O)Nc4ccc(Br)cc4)cc3)nn2)nc(OC)n1 | MTT | 72 h | pIC50 | 7.55 |
| Cc1ccc(-c2cc(-c3c(Cl)cccc3Cl)c3c(=O)[nH]c(=O)[nH]c3n2)cc1 | MTT | 48 h | pIC50 | 4.55 |
| COc1nc(NCc2cn(-c3ccc(NC(=O)c4ccccc4)cc3)nn2)nc(OC)n1 | MTT | 72 h | pIC50 | 7.22 |
| COc1cc2ncnc(Nc3ccc4c(c3)/C(=C/c3ccccc3)C(=O)N4)c2cc1OC | MTT |  | pIC50 | 4.59 |
| O=C(O)c1ccccc1Nc1cccc(C(F)(F)F)c1 | CCK-8 | 72 h | GI50 | > 40 µM |
| COc1ccc(-c2cc(-c3cccc(Br)c3)c3c(=O)[nH]c(=O)[nH]c3n2)cc1 | MTT | 48 h | pIC50 | 5.01 |
| COc1cc2ncnc(N(C)c3ccc4c(c3)/C(=C/c3cccc(Cl)c3)C(=O)N4C)c2cc1OC | MTT |  | pIC50 | 5.12 |
| COc1ccc(-c2cc(-c3ccc(Cl)cc3)c3c(=O)n(C)c(=O)n(C)c3n2)cc1 | MTT | 48 h | pIC50 | 5.12 |
| COc1ccc(C(=O)Nc2ccc(-n3cc(CNc4nc(OC)nc(OC)n4)nn3)cc2)cc1 | MTT | 72 h | pIC50 | 7.23 |
| C=CC(=O)c1cccnc1Nc1cc(C(F)(F)F)ccc1OC | CCK-8 | 72 h | GI50 | 12.3 µM |
| Cc1nc(Nc2ccc3c(c2)/C(=C/c2ccccc2C)C(=O)N3)c2ccccc2n1 | MTT |  | pIC50 | 5.03 |
| COc1ccc(-c2cc(-c3ccc(Br)cc3)c3c(=O)[nH]c(=O)[nH]c3n2)cc1 | MTT | 48 h | pIC50 | 5.10 |
| CC(=NNC(=O)COc1ccc2c(C)c(Cc3ccccc3)c(=O)oc2c1C)c1ccc(Br)cc1 | MTT | 100 µg/mL | viability | 33.6% |
| COc1nc(NCc2cn(-c3ccc(NC(=O)c4ccc([N+](=O)[O-])cc4)cc3)nn2)nc(OC)n1 | MTT | 72 h | pIC50 | 7.24 |
| Cc1ccc(-c2cc(-c3ccc(Cl)c(F)c3)c3c(=O)[nH]c(=O)[nH]c3n2)cc1 | MTT | 48 h | pIC50 | 4.95 |
| Cc1nc(Nc2ccc3c(c2)C(C)(C)C(=O)N3)c2ccccc2n1 | MTT |  | pIC50 | < 4.30 |
| COc1nc(NCc2cn(-c3ccc(C(=O)Nc4ccc(C)cc4)cc3)nn2)nc(OC)n1 | MTT | 72 h | pIC50 | 7.56 |
| Cc1ccc(-c2cc(-c3ccc(Cl)cc3)c3c(=O)n(C)c(=O)n(C)c3n2)cc1 | MTT | 48 h | pIC50 | 5.23 |
| Cc1nc(Nc2ccc3c(c2)C(C)(C)C(=O)N3C)c2ccccc2n1 | MTT |  | pIC50 | < 4.30 |
| COc1nc(NCc2cn(-c3ccc(C(=O)Nc4ccc([N+](=O)[O-])cc4)cc3)nn2)nc(OC)n1 | MTT | 72 h | pIC50 | 7.23 |
| Cc1ccc(-c2cc(-c3ccc(N(C)C)cc3)c3c(=O)n(C)c(=O)n(C)c3n2)cc1 | MTT | 48 h | pIC50 | 4.92 |
| COc1cc2ncnc(Nc3ccc4c(c3)/C(=C/c3ccccc3)C(=O)N4C)c2cc1OC | MTT |  | pIC50 | 5.18 |
| COc1nc(NCc2cn(-c3ccc(C(=O)Nc4ccccc4)cc3)nn2)nc(OC)n1 | MTT | 72 h | pIC50 | 9.06 |
| Cc1nc(Nc2ccc3c(c2)CC(=O)N3)c2ccccc2n1 | MTT |  | pIC50 | 4.91 |
| COc1nc(NCc2cn(-c3ccc(NC(=O)c4ccc(C)cc4)cc3)nn2)nc(OC)n1 | MTT | 72 h | pIC50 | 7.22 |
